≈ marks a conversion by molar mass, not a printed value.
Key:
Ehrlich [1] = test: Antitumor activity against mouse Ehrlich ascites carcinoma cells at 100 ug/ml relative to doxorubicin after 2 hrs; assay type: functional
How it was run: (§1)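 Ehrlich ascites carcinoma cell suspension was exposed to compound for 2 h. Percent nonviable cells was scored by trypan blue dye exclusion. Potency was calculated from the percentage change relative to doxorubicin, which served as reference. Data are means with SE. Treated and control tubes were compared by one-way ANOVA with Duncan's multiple range test.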

Ehrlich [2] = test: Antitumor activity against mouse Ehrlich ascites carcinoma cells; assay type: functional, cell-based
How it was run: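 Ehrlich ascites carcinoma cell suspension was exposed to test compound at three levels (25, 50, 100) for 2 h. Nonviable cells were counted by trypan blue exclusion, using a 1:10 water dilution of a 1 g/100 ml dye stock. The IC50 was calculated against a saline control group. Doxorubicin served as positive control.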

Ehrlich [3] = test: Antitumor activity against mouse Ehrlich ascites carcinoma cells at 25 ug/ml relative to doxorubicin after 2 hrs; assay type: functional; how it was run: as §1
Ehrlich [4] = test: Antitumor activity against mouse Ehrlich ascites carcinoma cells at 50 ug/ml relative to doxorubicin after 2 hrs; assay type: functional; how it was run: as §1

IC50 (Ehrlich [2]) [µg/mL] | SMILES | Activity (Ehrlich [1]) [%] | Activity (Ehrlich [3]) [%] | Activity (Ehrlich [4]) [%]
> 100 | CC(=O)c1nn(-c2ccccc2)cc1C(=O)c1c(C(=O)Nc2ccccc2)nn(-c2ccccc2)c1C | 20 | 0 | 5
> 100 | CC(=O)c1nn(-c2ccc(Br)cc2)cc1C(=O)c1c(C(=O)Nc2ccccc2)nn(-c2ccccc2)c1C | 25 | 0 | 15
 | CCOC(=O)c1nn(-c2ccc([N+](=O)[O-])cc2)cc1C(=O)c1c(C(=O)Nc2ccccc2)nn(-c2ccccc2)c1C | 0 | 0 | 0
100 (≈ 199 µM) | CC(=O)c1nn(-c2cccc(C)c2)cc1C(=O)c1c(C(=O)Nc2ccccc2)nn(-c2ccccc2)c1C | 20 | 0 | 10
 | Cc1c(C(=O)c2cn(-c3ccccc3)nc2-c2ccccc2)c(C(=O)Nc2ccccc2)nn1-c1ccccc1 | 0 | 0 | 0
> 100 | CC(=O)c1nn(-c2ccc(C)cc2)cc1C(=O)c1c(C(=O)Nc2ccccc2)nn(-c2ccccc2)c1C | 10 | 0 | 5
> 100 | CCOC(=O)c1nn(-c2ccc(Br)cc2)cc1C(=O)c1c(C(=O)Nc2ccccc2)nn(-c2ccccc2)c1C | 20 | 0 | 10
70 (≈ 124 µM) | Cc1c(C(=O)c2cn(-c3ccccc3)nc2C(=O)Nc2ccccc2)c(C(=O)Nc2ccccc2)nn1-c1ccccc1 | 35 | 5 | 20
> 100 | Cc1c(C(=O)/C=C/N(C)C)c(C(=O)Nc2ccccc2)nn1-c1ccccc1 | 10 | 0 | 5
> 100 | CCOC(=O)c1nn(-c2ccccc2)cc1C(=O)c1c(C(=O)Nc2ccccc2)nn(-c2ccccc2)c1C | 10 | 0 | 0
 | CC(=O)c1c(C(=O)Nc2ccccc2)nn(-c2ccccc2)c1C | 0 | 0 | 0
35 (≈ 64.4 µM) | COc1cccc2c1C(=O)c1c(O)c3c(c(O)c1C2=O)C[C@@](O)(C(=O)CO)C[C@@H]3O[C@H]1C[C@H](N)[C@H](O)[C@H](C)O1 [DOXORUBICIN] | 100 | 20 | 55
